Most compounds without a hit are left out; they make up all but 1.7% or so of the library.
CSC inhib: cancer stem cell viability inhibitors, primary screen, luminescence | inhibition, % at 7.5 µM | actives 1.1% (n = 300,000) | cancer stem cell-like cells viability; in the data active means inhibition above about 75%; inconclusive means no clear call, values can overlap the other calls; tested in HMLE shEcad cells
FN deposit inh: inhibitors of fibronectin matrix deposition, primary screen, AH1F cells, Alexa488-fibronectin fluorescence, plate reader | inhibition, % at 12.6 µM | AID 743247, 2014 | AH1F fibroblasts, overnight | actives 0.086% (n = 350,000);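 active means mean inhibition across replicates of 30% or more, regardless of how many single replicates reach that level; inconclusive means mean under 30% yet at least half of replicates reach 30%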
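test system = AH1F fibroblasts assembling fluorescent fibronectin matrix | quantity = 10000 AH1F cells per well | buffer or medium = DMEM plus 2% serum, read in PBS | doses = single dose, pinned | incubation = 1 h cell attachment, overnight exposure to compound and label | detection = fluorescence at 485 nm excitation, 525 nm emission | read-out basis = inhibition from reduced deposited-fibronectin fluorescence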
PglD inh: C. jejuni PglD acetyltransferase inhibitors, primary screen, biochemical, DTNB colorimetric, single point. inhibition, % at 12.5 µM. AID 602405, 2012. actives 0.098% (n = 360,000). purified PglD enzyme, DTNB colorimetric CoA detection; in the data active means inhibition above about 16%, passing the limit was not always enough; inconclusive means no clear call, values can overlap the other calls
Rtt109 HAT inh: inhibitors of C. albicans Rtt109/Vps75 HAT, primary screen, biochemical, ThioGlo CoA-SH fluorescence, plate reader | inhibition, % at 34.9 µM | actives 0.16% (n = 330,000) | AID 540336, 2011 | purified Rtt109/Vps75, 4 h | Histone acetyltransferase RTT109 (Candida albicans (strain SC5314 / ATCC MYA-2876)), …;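 active means inhibition of at least 50% in every replicate; inconclusive means best replicate reaches 50% inhibition but some replicates fall short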
Target sequence (Q5AAJ8 whole entry, looked up): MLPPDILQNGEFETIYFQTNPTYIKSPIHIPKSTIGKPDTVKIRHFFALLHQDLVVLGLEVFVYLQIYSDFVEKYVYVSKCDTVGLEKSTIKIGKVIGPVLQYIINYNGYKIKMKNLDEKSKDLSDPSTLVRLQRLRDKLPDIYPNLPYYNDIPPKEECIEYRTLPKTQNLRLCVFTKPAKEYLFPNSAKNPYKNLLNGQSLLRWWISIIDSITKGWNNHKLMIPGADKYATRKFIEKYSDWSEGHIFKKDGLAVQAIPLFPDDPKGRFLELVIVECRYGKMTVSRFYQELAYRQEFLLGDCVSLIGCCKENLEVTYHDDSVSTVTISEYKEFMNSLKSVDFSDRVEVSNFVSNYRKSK
SKKanGAS inh: S. pyogenes SKKanGAS growth inhibitors in kanamycin, primary screen, streptokinase expression inhibitor project, SKKanGAS strain, BacTiter-Glo luminescence; 6 h; inhibition, % at 7.5 µM; actives 1.3% (n = 300,000); AID 1662, 2009;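 active means mean replicate score, as percent of positive control median, at least 50; inconclusive means mean below 50 but one replicate at or above 50; inactive means mean and every replicate below 50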;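 further: strain carries kanamycin resistance gene driven by streptokinase promoter and grows in 40 µg/ml kanamycin; loss of luminescence reflects streptokinase promoter inhibition or plain growth inhibition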
PfHsp90 yeast 2: growth inhibition of PfHsp90-expressing yeast, primary screen, antimalarial PfHsp90 inhibitor project, S. cerevisiae, BacTiter-Glo luminescence, single point, set 2; actives 0.32% (n = 310,000); inhibition, % at 9.4 µM; BacTiter-Glo ATP, 48 h; yeast lacking PDR1 and PDR3 efflux regulators;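 active means every replicate shows inhibition above about 80%, whatever the replicate mean, limit read from the data; inconclusive means mean inhibition reaches the set limit but some replicate falls short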
Large screens that a line does not name were inactive.

COc1ccc(CNC(=O)C[C@@H]2C=C[C@H](NC(=O)c3cccc(F)c3)[C@H](CO)O2)cc1	none (no result: CSC inhib, Rtt109 HAT inh, SKKanGAS inh, PfHsp90 yeast 2)
O=Nc1c(O)n(Cc2ccccc2)c2ccccc12	none
CCCn1nnnc1NC(=O)c1ccc2ccccc2c1	SKKanGAS inh 90 (no result: PglD inh)
Fc1cccc(-c2cc3nc4c(c(NCc5ccco5)n3n2)CCCC4)c1	CSC inhib 93 (no result: FN deposit inh)
CC(=O)NC(c1cccc([N+](=O)[O-])c1)c1ccc2cccnc2c1O (centres undefined)	CSC inhib 102, SKKanGAS inh 60
CCN=C1S/C(=C\c2ccc(-c3cccc(C(=O)O)c3)o2)C(=O)N1CC	SKKanGAS inh 56 (no result: FN deposit inh, PglD inh)
CNC(=O)c1cc(Oc2ccc(NC(=O)Nc3ccc(Cl)c(C(F)(F)F)c3)cc2)ccn1	CSC inhib 124 (no result: SKKanGAS inh)
Cc1cccc(CSc2ncnc3c2cnn3Cc2ccccc2)c1	SKKanGAS inh 76
Cc1ccc(-n2c(Cl)c(Cl)nc(Cl)c2=O)cc1	CSC inhib 91, PfHsp90 yeast 2 105 (no result: FN deposit inh, PglD inh, SKKanGAS inh)
CC1(C)S[C@@H]2[C@H](NC(=O)COc3ccccc3)C(=O)N2C1C(=O)OCC1CCCCC1 (some centres undefined)	SKKanGAS inh 64 (no result: PfHsp90 yeast 2)
CCc1nc(N2CCCCC2C)c2oc3ccccc3c2n1 (centres undefined)	CSC inhib 102
CC1(C)S[C@@H]2[C@H](NC(=O)COc3ccccc3)C(=O)N2C1C(=O)OCc1cc2ccccc2n1S(=O)(=O)c1ccccc1 (some centres undefined)	SKKanGAS inh 78 (no result: FN deposit inh, PglD inh, Rtt109 HAT inh, PfHsp90 yeast 2)
Cc1ccccc1Oc1ccc(NC(=O)C2CC=CCC2C(=O)O)cc1 (centres undefined)	none
O=C(O)c1cc(NN=C2c3ccccc3-c3ccccc32)ccc1Cl	none
Cc1ccc(NC(=O)CN2C(=O)S/C(=C/c3ccc(-c4cc(C(=O)O)ccc4C)o3)C2=O)cc1C	SKKanGAS inh 85 (no result: CSC inhib)
CCOC(=O)OC(C)OC(=O)[C@@H]1N2C(=O)[C@@H](NC(=O)[C@H](N)c3ccccc3)[C@H]2SC1(C)C (some centres undefined)	none (no result: SKKanGAS inh)
CCCc1ccc(O)c(N=Cc2cc(Br)cc(OCC)c2O)c1	CSC inhib 91 (no result: PglD inh)
CC1=CC(C)[C@H](/C=N/n2c(=O)[nH]c3c([nH]c4ccc(Br)cc43)c2=O)C(C)C1 (some centres undefined)	CSC inhib active
Cc1onc(-c2c(Cl)cccc2Cl)c1C(=O)N[C@@H]1C(=O)N2[C@@H]1SC(C)(C)[C@@H]2C(=O)O	none
C[C@H](CO)N1C[C@H](C)[C@H](CN(C)C(=O)NC2CCCCC2)Oc2ccc(NC(=O)Cc3cn(C)c4ccccc34)cc2CC1=O	none (no result: CSC inhib, FN deposit inh, Rtt109 HAT inh, SKKanGAS inh, PfHsp90 yeast 2)
NNC(=O)Cn1c(-c2nonc2N)nc2ccccc21	none (no result: PglD inh)
CCCCC(=O)NC(c1cccc([N+](=O)[O-])c1)c1ccc2cccnc2c1O (centres undefined)	PfHsp90 yeast 2 115 (no result: CSC inhib, SKKanGAS inh)
CCCCN(CC)Cc1ccc(CNC(=O)Nc2ccc(OCC)cc2)o1	none (no result: FN deposit inh)
CCNC(=O)C[C@H]1CC[C@H]2[C@@H](COC[C@H](O)CN2C(=O)Nc2ccc3c(c2)OCO3)O1	none (no result: CSC inhib, Rtt109 HAT inh, SKKanGAS inh, PfHsp90 yeast 2)
COc1ccc(Sc2ccc(NC(=O)c3ccccc3Cl)cc2C#N)cc1	SKKanGAS inh 52 (no result: FN deposit inh)
CCCSc1nc2sc3c(c2c(=O)n1CC)CC(C)(C)OC3	none (no result: PglD inh)
C[C@@H]1CN([C@@H](C)CO)C(=O)c2cc(C3=CCCCC3)cnc2O[C@H]1CN(C)Cc1cccnc1	none (no result: CSC inhib, Rtt109 HAT inh, SKKanGAS inh, PfHsp90 yeast 2)
Cn1c(O)c(/C=C2\C=Nc3ccccc32)sc1=Nc1ccc(C(=O)O)cc1	none
O=Nc1c(O)n(Cc2ccc(Cl)c(Cl)c2)c2ccccc12	CSC inhib 84, Rtt109 HAT inh inconclusive (no result: PfHsp90 yeast 2)
CO[C@H]1CN(C)C(=O)c2cc(NC(=O)CC(F)(F)F)ccc2OC[C@@H](C)N(S(=O)(=O)c2cn(C)cn2)C[C@@H]1C	none (no result: CSC inhib, PglD inh, Rtt109 HAT inh, SKKanGAS inh, PfHsp90 yeast 2)

Compound activity deposited in PubChem by Broad Institute.
